Screening data: PubChem, The Scripps Research Institute Molecular Screening Center
TAAR1 antag – antagonists of human TAAR1 | CHO RD-HGA16 TAAR1, Fluo-8 calcium fluorescence, antagonist | inhibition, % at 3 µM | hit rate 1.5% among 360,000 | AID 624466 | Q96RJ0;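 active means inhibition above a per-plate cutoff, the mean inhibition of test compounds on that plate plus 3 SD, cut at about 49% in these data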;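 further: 0% = DMSO plus EC80 beta-PEA response and 100% = DMSO alone without agonist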
Target sequence (Q96RJ0 whole entry, looked up): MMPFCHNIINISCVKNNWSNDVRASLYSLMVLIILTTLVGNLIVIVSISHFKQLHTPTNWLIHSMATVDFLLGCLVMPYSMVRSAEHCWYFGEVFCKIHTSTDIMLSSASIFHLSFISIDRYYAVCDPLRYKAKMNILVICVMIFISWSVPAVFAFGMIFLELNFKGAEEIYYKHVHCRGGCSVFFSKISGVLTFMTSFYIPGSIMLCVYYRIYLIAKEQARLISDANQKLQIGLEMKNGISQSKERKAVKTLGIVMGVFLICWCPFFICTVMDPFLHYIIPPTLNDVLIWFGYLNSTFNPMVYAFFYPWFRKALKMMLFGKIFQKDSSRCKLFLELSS
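Test system: CHO RD-HGA16 cells bearing hTAAR1 | Reagent: β-PEA, EC80 | Compound dosing: 3 µM, single point | Schedule: Dye loading 75 min at 37 °C, then 30 min room temperature | Signal: Calcium fluorescence with Fluo-8 | Evaluation: Percent inhibition of PEA-evoked calcium signal, max/basal emission ratio | Control set: DMSO-only wells and EC80 β-PEA-stimulated wells | Repeats: Singlicate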
CHO parental Ca – counter-screen: ATP calcium response change in parental CHO cells. parental CHO-K1, ATP-induced calcium, Fluo-8 fluorescence. inhibition, % at 5.6 µM. hit rate 0.63% among 330,000. AID 463079;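 active means inhibition above that plate's mean sample inhibition plus 3 SD, cut at about 26% in these data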;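 further: 0% = ATP-challenged DMSO wells and 100% = DMSO wells without ATP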
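Test system: parental CHO cells; detection: calcium-sensitive Fluo-8 fluorescence; evaluation: percent inhibition of calcium signal; also added: ATP as calcium-mobilizing challenge; repeats: one well per compound; control set: ATP-challenged DMSO wells low, unchallenged DMSO wells high; compound: single nominal dose of 5.6 µM per compound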
OX1R antag-1 – antagonists of human orexin 1 receptor. hit rate 0.43% among 330,000. CHO/OX1R cells, Fluo-8 calcium fluorescence, orexin A. O43613. AID 434989. inhibition, % at 5 µM;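 active means inhibition above its plate's threshold, mean inhibition of all tested compounds on the plate plus 3 SD, cut at about 37% in these data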;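 further: 0% = orexin A challenge wells and 100% = SB-334867-A antagonist wells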
Target sequence (O43613 whole entry, looked up): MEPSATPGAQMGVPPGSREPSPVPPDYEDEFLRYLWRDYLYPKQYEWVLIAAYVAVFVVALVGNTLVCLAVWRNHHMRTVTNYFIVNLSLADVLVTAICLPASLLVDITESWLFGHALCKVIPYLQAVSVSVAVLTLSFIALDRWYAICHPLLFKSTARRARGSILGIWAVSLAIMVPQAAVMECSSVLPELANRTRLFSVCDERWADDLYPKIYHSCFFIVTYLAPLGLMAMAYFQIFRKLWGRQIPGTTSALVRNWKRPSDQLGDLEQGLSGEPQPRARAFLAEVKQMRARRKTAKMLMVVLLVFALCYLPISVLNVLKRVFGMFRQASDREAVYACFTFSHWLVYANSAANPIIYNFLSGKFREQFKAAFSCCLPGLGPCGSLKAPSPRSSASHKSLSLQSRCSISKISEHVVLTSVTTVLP
OX1R antag-2 – antagonists of human orexin 1 receptor (OX1R) | O43613 | OX1R-expressing cells, FRET antagonist read-out | inhibition, % at 6.6 µM | hit rate 1.8% among 330,000; in the data active means inhibition mostly above about 38%, no sharp cut-off; inactive means mostly below about 40%;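 further: 0% = agonist challenge alone and 100% = reference antagonist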
TAAR1 agonist – agonists of human TAAR1; AID 624467; CHO RD-HGA16 TAAR1, Fluo-8 calcium fluorescence; vehicle wells 0%, saturating PEA agonist 100%; hit rate 0.99% among 360,000; activation, % at 3 µM; Q96RJ0;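 active means activation above the mean activation of all test compounds in the run plus 3 SD, cut at about 38% in these data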
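Repeats: no replicates (n 1) | Material: CHO-derived RD-HGA16 cells with stable Gα16 and human TAAR1 | Technique: Kinetic Fluo-8 calcium fluorescence | Schedule: 17-24 h seeding, 75 min 37 °C dye, 30 min RT | Evaluation: % activation from peak over basal fluorescence ratio, DMSO-to-PEA scaled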
OX1R Fluo8 conf – confirmation of human orexin 1 receptor antagonists | hit rate 38% among 1,100 | inhibition, % at 5 µM | CHO/OX1R cells, orexin A calcium Fluo-8 fluorescence | shares compounds with OX1R antag-1; in the data active means inhibition above about 29%;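 further: 0% = agonist challenge alone and 100% = reference antagonist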
CHO Ca triplic – counter-screen for OX1R antagonists: effect in parental CHO cells; shares compounds with OX1R antag-1; parental CHO-K1, ATP-induced calcium, Fluo-8 fluorescence; inhibition, % at 5.6 µM; hit rate 9.3% among 1,100;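 active means inhibition above a per-plate limit, the mean inhibition of that plate's test compounds plus 3 SD, cut at about 25% in these data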;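 further: 0% = ATP challenge with DMSO and 100% = DMSO without ATP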
* hit, by the source's call; x = not tested or not shown. Most compounds without a hit are left out; they make up all but 3.9% or so of the library.

SMILES | TAAR1 antag | CHO parental Ca | OX1R antag-1 | OX1R antag-2 | TAAR1 agonist | OX1R Fluo8 conf | CHO Ca triplic
O=C(Nc1ccc(F)c(Cl)c1)C1Cc2c(-c3ccccc3Oc3ccccc3)ccnc2O1 (stereo not given) | 13 | x | x | x | 1 | x | x
N#C/C(=N\Nc1ccc(S(=O)(=O)N2CCOCC2)cc1)C(N)=S | 2 | -7 | -13 | 20 | 1 | x | x
Nc1cc2c3ccccc3ccc2c2ccccc12 | 13 | x | x | x | 6 | x | x
CC(Sc1nnc2n1CCCCC2)C(=O)Nc1ccc(S(N)(=O)=O)cc1 (stereo not given) | 0 | x | x | x | 4 | x | x
Cc1ccc(OCCC(=O)OCC(=O)c2ccc3c(c2)NC(=O)CO3)cc1 | 21 | 12 | 35 | -1 | 9 | 8 | -1
CC(C)c1cn(CC[C@@H]2CC[C@@H](NC(=O)C3CCCCC3)[C@@H](CO)O2)nn1 | -15 | x | x | x | 2 | x | x
CCOC(=O)C1=C(C(=O)OCC)C2N(Cc3ccc(C#N)cc3)c3ccccc3[C@@]23C[C@@H](C(=O)OC)N(S(=O)(=O)c2ccccc2)C3=N1 (stereo not given in full) | -6 | x | x | x | 2 | x | x
N#Cc1ccccc1NC(=O)C(=O)NCC1CCCN1S(=O)(=O)c1cccs1 (stereo not given) | 24 | -7 | 17 | 29 | 5 | 21 | -9
Cc1ccc(NC(=O)CCSc2nnnn2-c2ccc3c(c2)OCO3)cc1C | 9 | -8 | -19 | 71* | -1 | x | x
CC1CCN(c2ccc3c(c2)S(=O)(=O)c2cccc(C(=O)NCc4ccc(F)cc4)c2C3=O)CC1 | 38 | -14 | -4 | 0 | 22 | x | x
C[C@H](NC(=O)C[C@@H]1C[C@@H]2c3cc(NC(=O)C4CCC4)ccc3O[C@@H]2[C@@H](CO)O1)c1ccccc1 | 4 | x | x | x | 3 | x | x
O=C(CCN1C(=O)/C(=C/c2ccccc2)SC1=S)NNC(=O)c1cccnc1 | 60* | 16 | 46* | 45 | 11 | 47* | 69*
COc1cccc(C(=O)/C=C/Nc2ccc(S(=O)(=O)Nc3cccc(C(C)=O)c3)cc2)c1 | 56* | 16 | 32 | 50 | 11 | 25 | 14
O=C(NCC1CCN(C(=O)C(=O)c2cc3ccccc3o2)CC1)c1ccc2c(c1)OCC2 | -29 | x | x | x | 4 | x | x
CCOc1cc(OCC)cc(C(=O)N2CCC[C@@H]2C(=O)N2CCC[C@@H]2C(=O)NCc2cccc(OC)c2)c1 | -10 | x | x | x | -1 | x | x
CCN(CC)c1ccc2cc(C(=O)c3cccs3)c(=O)oc2c1 | -14 | x | x | x | 7 | x | x
Cc1ccc(-n2nnnc2SCn2nnc3ccccc3c2=O)c(C)c1 | 3 | 8 | 42* | 10 | 6 | 12 | 21
NC(=O)c1ccc(NCCc2cccs2)cc1 | -21 | x | x | x | 15 | x | x
CCCCN1CC(COc2ccc(OC)cc2)OCCS1(=O)=O (stereo not given) | 0 | x | x | x | -2 | x | x
CN(C)S(=O)(=O)c1ccc(-c2csc(N/N=C/c3ccco3)n2)cc1 | 79* | 17 | 31 | 26 | 30 | 70* | 18
COc1ccc(C2=NCC(CSc3nnc(-c4ccc5c(c4)OCO5)o3)S2)cc1 (stereo not given) | 50* | 15 | 47* | 14 | 8 | 12 | -1
CN(CC(=O)NCC(=O)Nc1ccc(F)cc1)CC(=O)Nc1ccc(Cl)c(C(F)(F)F)c1 | 3 | x | x | x | 1 | x | x
CCNC(=S)N(Cc1ccc2c(c1)OCO2)C1CC(=O)N(c2ccc(F)cc2)C1=O (stereo not given) | 1 | 16 | 57* | 59 | 32 | 1 | -4
COC(=O)c1ccc(/C=C/C(=O)OCC(=O)Nc2sccc2C(N)=O)cc1 | x | 22 | 33 | 56* | x | x | x
Cn1cc(CNCc2ccccc2OCC(O)CN2CCc3ccccc3C2)cn1 (stereo not given) | -14 | -21 | -18 | 25 | 1 | x | x
SMILES | TAAR1 antag | CHO parental Ca | OX1R antag-1 | OX1R antag-2 | TAAR1 agonist | OX1R Fluo8 conf | CHO Ca triplic
Oc1cc(CNC2CCCCC2)c(O)cc1CNC1CCCCC1 | -6 | x | x | x | 3 | x | x
CC(OC(=O)c1ccc(Cl)c(S(N)(=O)=O)c1)C(=O)NCc1ccc2c(c1)OCO2 (stereo not given) | -8 | -3 | -14 | 13 | 2 | x | x
O=C(Nc1ccc(Cl)cc1)NC1CCCCC1Cc1ccco1 (stereo not given) | 26 | 14 | -2 | 47* | 12 | x | x
CCN(C)C1CN(Cc2cn(CCCC(=O)OC)nn2)S(=O)(=O)C1 (stereo not given) | -14 | x | x | x | 2 | x | x
COc1ccc(Nc2nc3ccc(C)cn3c(=O)c2/C=N/O)cc1 | -12 | -30 | -28 | 32 | 9 | x | x
CCc1ccc(NC(=O)[C@@H](NC(=O)[C@@H]2Cc3ccccc3CN2)C(C)CC)cc1 (stereo not given in full) | 13 | -9 | 77* | 0 | -1 | -12 | -14
CN(C)c1ccc(/C=C/c2ccc3ccccc3[n+]2C)cc1 | 1 | 0 | 14 | 163* | 1 | x | x
CC1(C(=O)NCc2cccs2)Cc2c(-c3ccc4c(c3)OCO4)ccnc2O1 (stereo not given) | -2 | x | x | x | 1 | x | x
CCCCCCN1C=CC(=C2C(=O)c3ccccc3C2=O)C=C1 | -3 | -17 | -16 | 21 | 15 | x | x
Cc1cccc(C)c1NC(=O)C(c1ccncc1)N1CCN(CCN(C)C)CC1 (stereo not given) | 5 | x | x | x | 0 | x | x
N=C1/C(=C\c2coc3ccc(O)cc3c2=O)C(=O)N=C2SC=CN12 | 41 | 21 | 32 | 16 | 48* | 26 | 30*
CCN(CC(=O)Nc1cc(S(=O)(=O)N2CCOCC2)ccc1Cl)Cc1ccccc1 | 38 | -20 | 55* | 20 | 10 | 14 | 4
CCCc1cc(=O)oc2cc(OCC(=O)N3CCN(C(=O)C4COc5ccccc5O4)CC3)ccc12 (stereo not given) | 49* | -16 | -13 | 15 | 7 | x | x
O=C(NCC1CCOCC1)C1Cc2c(-c3ccccc3Oc3ccccc3)ccnc2O1 (stereo not given) | -29 | x | x | x | 4 | x | x
COCCNC(=S)N(C)[C@H]1C[C@H]2c3[nH]c4c(-c5ccccc5)cccc4c3CCN2C[C@H]1[C@H](C)O | -6 | x | x | x | 3 | x | x
CC(=O)Nc1cc(-c2ccc(F)cc2)cn2c(-c3ccc(F)cc3)cnc12 | 33 | x | x | x | 1 | x | x
O=C1CC(NCc2ccccc2F)C(=O)N1c1ccccc1 (stereo not given) | 14 | 5 | 43* | 1 | 10 | -2 | -4
O=C1COc2ccc(S(=O)(=O)CCC(=O)N3CCN(c4cccc(Cl)c4)CC3)cc2N1 | 10 | 11 | -14 | 10 | 6 | x | x
CC(=O)N=c1cccc(NC(C)=O)n1O | -5 | -6 | 86* | 15 | 17 | 0 | 3
COc1ccc(OCCN2CCC(C(=O)NC(c3ccsc3)c3ccccc3C)CC2)cc1 (stereo not given) | 19 | x | x | x | 10 | x | x
